ChEMBL document CHEMBL4715736, “Identification of anticancer agents based on the thieno[2,3-b]pyridine and 1H-pyrazole molecular scaffolds” (2016)

Tests used:
Type in all cases: functional
SNB-75 = test: Growth inhibition of human SNB-75 cells assessed as cell growth at 1 uM incubated for 48 hrs by sulforhodamine B assay relative to control; conditions: read-out: Activity
BT-549 = test: Growth inhibition of human BT-549 cells assessed as cell growth at 0.1 uM incubated for 48 hrs by sulforhodamine B assay relative to control; conditions: read-out: Activity
UACC-62 = test: Growth inhibition of human UACC-62 cells incubated for 48 hrs by sulforhodamine B assay
Summary of the method: (§1)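 NCI DTP 60-line human tumour panel. Dose-response curves were run only for ligands active in the initial 10 µM screen. GI50 (concentration giving 50% of maximal inhibition of proliferation) and TGI (concentration giving total growth inhibition) were derived from these curves.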

NCI-H322M [1] = test: Growth inhibition of human NCI-H322M cells assessed as cell growth at 0.01 uM incubated for 48 hrs by sulforhodamine B assay relative to control; conditions: read-out: Activity
NCI-H226 = test: Growth inhibition of human NCI-H226 cells assessed as cell growth at 100 uM incubated for 48 hrs by sulforhodamine B assay relative to control; conditions: read-out: Activity
HCT-116 = test: Growth inhibition of human HCT-116 cells incubated for 48 hrs by sulforhodamine B assay
Summary of the method: (§2)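 NCI60 panel at the NCI Developmental Therapeutics Program. Only compounds active in the 10 µM screen went to dose-response testing. GI50, the concentration giving 50% of maximal inhibition of proliferation, and TGI, the concentration giving total growth inhibition, were derived from the dose-response curves.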

COLO 205 = test: Growth inhibition of human COLO 205 cells assessed as cell growth at 100 uM incubated for 48 hrs by sulforhodamine B assay relative to control; conditions: read-out: Activity
Summary of the method: (§3)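 NCI Developmental Therapeutics Program NCI60 panel. Compounds that were active in the 10 µM one-dose screen went on to dose–response testing. Growth at each concentration is expressed relative to untreated control (100%). GI50 (concentration giving 50% of maximal inhibition of proliferation) and TGI (concentration giving total growth inhibition) were derived from the curves.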

SK-MEL-2 = test: Growth inhibition of human SK-MEL-2 cells assessed as cell growth at 100 uM incubated for 48 hrs by sulforhodamine B assay relative to control; conditions: read-out: Activity
U-251 = test: Growth inhibition of human U-251 cells assessed as cell growth at 0.01 uM incubated for 48 hrs by sulforhodamine B assay relative to control; conditions: read-out: Activity
SF-295 = test: Growth inhibition of human SF-295 cells assessed as cell growth at 1 uM incubated for 48 hrs by sulforhodamine B assay relative to control; conditions: read-out: Activity
NCI-H23 = test: Growth inhibition of human NCI-H23 cells assessed as cell growth at 100 uM incubated for 48 hrs by sulforhodamine B assay relative to control; conditions: read-out: Activity
MDA-MB-468 [2] = test: Growth inhibition of human MDA-MB-468 cells assessed as cell growth at 0.01 uM incubated for 48 hrs by sulforhodamine B assay relative to control; conditions: read-out: Activity
SNB-19 [3] = test: Growth inhibition of human SNB-19 cells assessed as cell growth at 0.01 uM incubated for 48 hrs by sulforhodamine B assay relative to control; conditions: read-out: Activity
SF-268 [4] = test: Growth inhibition of human SF-268 cells assessed as cell growth at 0.1 uM incubated for 48 hrs by sulforhodamine B assay relative to control; conditions: read-out: Activity
A498 = test: Growth inhibition of human A498 cells assessed as cell growth at 0.1 uM incubated for 48 hrs by sulforhodamine B assay relative to control; conditions: read-out: Activity; summary of the method: as §3
LOX IMVI = test: Growth inhibition of human LOX IMVI cells incubated for 48 hrs by sulforhodamine B assay; summary of the method: as §2
HCC 2998 = test: Growth inhibition of human HCC 2998 cells assessed as cell growth at 0.1 uM incubated for 48 hrs by sulforhodamine B assay relative to control; conditions: read-out: Activity; summary of the method: as §3
DU-145 [5] = test: Growth inhibition of human DU-145 cells assessed as cell growth at 0.1 uM incubated for 48 hrs by sulforhodamine B assay relative to control; conditions: read-out: Activity; summary of the method: as §3
SNB-19 [6] = test: Growth inhibition of human SNB-19 cells incubated for 48 hrs by sulforhodamine B assay; summary of the method: as §1
PC-3 = test: Growth inhibition of human PC-3 cells incubated for 48 hrs by sulforhodamine B assay; summary of the method: as §1
OVCAR-4 [7] = test: Growth inhibition of human OVCAR-4 cells assessed as cell growth at 1 uM incubated for 48 hrs by sulforhodamine B assay relative to control; conditions: read-out: Activity
MOLT-4 [8] = test: Growth inhibition of human MOLT-4 cells incubated for 48 hrs by sulforhodamine B assay; conditions: for CC50: read-out: LC50 (the source's name); summary of the method: as §2
SF-268 [9] = test: Growth inhibition of human SF-268 cells assessed as cell growth at 100 uM incubated for 48 hrs by sulforhodamine B assay relative to control; conditions: read-out: Activity
NCI-H522 = test: Growth inhibition of human NCI-H522 cells assessed as cell growth at 1 uM incubated for 48 hrs by sulforhodamine B assay relative to control; conditions: read-out: Activity
MOLT-4 [10] = test: Growth inhibition of human MOLT-4 cells assessed as cell growth at 1 uM incubated for 48 hrs by sulforhodamine B assay relative to control; conditions: read-out: Activity
HCT-15 = test: Growth inhibition of human HCT-15 cells assessed as cell growth at 0.1 uM incubated for 48 hrs by sulforhodamine B assay relative to control; conditions: read-out: Activity
MCF7 = test: Growth inhibition of human MCF7 cells assessed as cell growth at 100 uM incubated for 48 hrs by sulforhodamine B assay relative to control; conditions: read-out: Activity
NCI-H322M [11] = test: Growth inhibition of human NCI-H322M cells incubated for 48 hrs by sulforhodamine B assay; conditions: for CC50: read-out: LC50 (the source's name); summary of the method: as §2
MDA-MB-468 [12] = test: Growth inhibition of human MDA-MB-468 cells assessed as cell growth at 0.1 uM incubated for 48 hrs by sulforhodamine B assay relative to control; conditions: read-out: Activity
OVCAR-4 [13] = test: Growth inhibition of human OVCAR-4 cells assessed as cell growth at 100 uM incubated for 48 hrs by sulforhodamine B assay relative to control; conditions: read-out: Activity
OVCAR-8 = test: Growth inhibition of human OVCAR-8 cells assessed as cell growth at 100 uM incubated for 48 hrs by sulforhodamine B assay relative to control; conditions: read-out: Activity
DU-145 [14] = test: Growth inhibition of human DU-145 cells assessed as cell growth at 100 uM incubated for 48 hrs by sulforhodamine B assay relative to control; conditions: read-out: Activity; summary of the method: as §3
Hs-578T = test: Growth inhibition of human Hs-578T cells assessed as cell growth at 0.1 uM incubated for 48 hrs by sulforhodamine B assay relative to control; conditions: read-out: Activity
NCI-H322M [15] = test: Growth inhibition of human NCI-H322M cells assessed as cell growth at 1 uM incubated for 48 hrs by sulforhodamine B assay relative to control; conditions: read-out: Activity
RPMI-8226 = test: Growth inhibition of human RPMI-8226 cells assessed as cell growth at 0.1 uM incubated for 48 hrs by sulforhodamine B assay relative to control; conditions: read-out: Activity

## Cc1cc(C)c(NC(=O)c2sc3nc4c(cc3c2N)CN(Cc2ccccc2)CC4)c(C)c1
SNB-75
  growth at 1 µM: 79%
BT-549
  growth at 0.1 µM: 91%
UACC-62
  GI50: 3.9 µM
  LC50: > 100 µM
  TGI: 42.4 µM
NCI-H322M [1]
  growth at 0.01 µM: 96%
NCI-H226
  growth at 100 µM: 20%
HCT-116
  GI50: 2.89 µM
  LC50 (concentration killing 50% of cells): 67.2 µM
  TGI: 16 µM
COLO 205
  growth at 100 µM: -60%
SK-MEL-2
  growth at 100 µM: 6%
U-251
  growth at 0.01 µM: 99%
SF-295
  growth at 1 µM: 66%
NCI-H23
  growth at 100 µM: 13%
MDA-MB-468 [2]
  growth at 0.01 µM: 99%
SNB-19 [3]
  growth at 0.01 µM: 98%
SF-268 [4]
  growth at 0.1 µM: 100%
A498
  growth at 0.1 µM: 91%
LOX IMVI
  GI50: 5.01 µM
  LC50: 50.9 µM
  TGI: 18.1 µM
HCC 2998
  growth at 0.1 µM: 98%
DU-145 [5]
  growth at 0.1 µM: 101%
SNB-19 [6]
  GI50: 7.21 µM
  LC50: > 100 µM
  TGI: > 100 µM
PC-3
  GI50: 3.13 µM
  TGI: > 100 µM
PC-3; read-out: LC50 (the source's name)
  CC50: > 100 µM
OVCAR-4 [7]
  growth at 1 µM: 77%
MOLT-4 [8]
  GI50: 4.15 µM
  TGI: > 100 µM
  CC50: > 100 µM
SF-268 [9]
  growth at 100 µM: -10%
NCI-H522
  growth at 1 µM: 66%
MOLT-4 [10]
  growth at 1 µM: 96%
HCT-15
  growth at 0.1 µM: 93%
MCF7
  growth at 100 µM: -8%
NCI-H322M [11]
  GI50: 8.65 µM
  TGI: > 100 µM
  CC50: > 100 µM
MDA-MB-468 [12]
  growth at 0.1 µM: 78%
OVCAR-4 [13]
  growth at 100 µM: 28%
OVCAR-8
  growth at 100 µM: 14%
DU-145 [14]
  growth at 100 µM: -5%
Hs-578T
  growth at 0.1 µM: 91%
NCI-H322M [15]
  growth at 1 µM: 102%
RPMI-8226
  growth at 0.1 µM: 100%

## Cc1ccc(NC(=O)c2sc3nc4c(cc3c2N)C(=O)CCC4)cc1C
SNB-75
  growth at 1 µM: -7%
BT-549
  growth at 0.1 µM: 108%
NCI-H322M [1]
  growth at 0.01 µM: 93%
NCI-H226
  growth at 100 µM: 36%
HCT-116
  GI50: 0.527 µM
  LC50 (concentration killing 50% of cells): > 100 µM
  TGI: > 100 µM
COLO 205
  growth at 100 µM: -56%
SK-MEL-2
  growth at 100 µM: 18%
U-251
  growth at 0.01 µM: 98%
SF-295
  growth at 1 µM: 17%
MDA-MB-468 [2]
  growth at 0.01 µM: 95%
SNB-19 [3]
  growth at 0.01 µM: 91%
SF-268 [4]
  growth at 0.1 µM: 94%
A498
  growth at 0.1 µM: 78%
LOX IMVI
  GI50: 0.716 µM
  LC50: > 100 µM
  TGI: > 100 µM
HCC 2998
  growth at 0.1 µM: 93%
DU-145 [5]
  growth at 0.1 µM: 101%
SNB-19 [6]
  GI50: 0.558 µM
  LC50: > 100 µM
  TGI: > 100 µM
OVCAR-4 [7]
  growth at 1 µM: 42%
MOLT-4 [8]
  GI50: 6.41 µM
  TGI: 76.2 µM
  CC50: > 100 µM
SF-268 [9]
  growth at 100 µM: 14%
NCI-H522
  growth at 1 µM: 1%
MOLT-4 [10]
  growth at 1 µM: 82%
HCT-15
  growth at 0.1 µM: 90%
MCF7
  growth at 100 µM: 8%
NCI-H322M [11]
  GI50: 0.975 µM
  TGI: > 100 µM
  CC50: > 100 µM
MDA-MB-468 [12]
  growth at 0.1 µM: 83%
OVCAR-4 [13]
  growth at 100 µM: 18%
OVCAR-8
  growth at 100 µM: 11%
DU-145 [14]
  growth at 100 µM: 14%
Hs-578T
  growth at 0.1 µM: 88%
NCI-H322M [15]
  growth at 1 µM: 49%
RPMI-8226
  growth at 0.1 µM: 97%
